# Test system: MS2 coat protein
# Experiment: apparent Kd, MS2 coat protein; higher = weaker binding; RNA-MaP array; FMN 200 µM where present
# Procedure, shortened: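 Designs were transcribed by stalled E. coli RNA polymerase on Illumina sequencing-chip clusters. They were titrated with SNAP-549-labelled MS2 coat protein from 0.7 or 1.5 nM, doubling to 3 µM, without and then with constant ligand. Buffer: 100 mM Tris-HCl pH 7.5, 80 mM KCl, 4 mM MgCl2, BSA, DTT, yeast tRNA, Tween-20. Green signal was normalised to red-channel RNA signal and control-cluster median Fmax. Apparent Kd is the median of filtered per-cluster binding-curve fits.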
# [1] = designed as: OFF switch for flavin mononucleotide, no ligand
# [2] = ligand present: flavin mononucleotide, designed as: OFF switch for flavin mononucleotide
# [3] = designed as: ON switch for flavin mononucleotide, no ligand
# [4] = ligand present: flavin mononucleotide, designed as: ON switch for flavin mononucleotide
Sequence,apparent Kd [1],apparent Kd [2],apparent Kd [3],apparent Kd [4]
CUAUGUUAGCAGGAUAUGCCAUUAUUCCUUUACGCAGAAGGGCUUACAUGAGGAUCACCCAUGUUACAUUUCAU,14.1 nM,29.8 nM,–,–
CUAUUACGAGGAUAUGAUUUAAAUAACAUGAGGAUCACCCAUGUUUUUACGUUAUUUUAUUUAGAAGGCGUAUAGU,41.8 nM,31 nM,–,–
CUAUUUUGUGCCUCAUUUACAUGAGGAUCACCCAUGUUAACUUAGGAUAUAUUUAUAUUGUUAGAGUAGAAGGAAGUACAUUUU,162 nM,133 nM,–,–
CUCAAGUGAGGAUAUAUACUUCCAUCAUUUGAGAUAGAAGUAUAGAAGGCACAUGAGGAUCACCCAUGUAUAAC,136 nM,39.7 nM,–,–
CUCCUACAUGAGGAUCACCCAUGUCAGGAUAUCUCAGUGGCACCUAAAGGCGCCACCCAGAGAAGGGACGUGCA,11.6 nM,14.8 nM,–,–
CUCGGACAUGAGGAUCACCCAUGUGAGGAUAUGGCGCUAUCGUCAUUAGACGAUUGCGCCAGAAGGCACAAAUG,85.2 nM,268 nM,–,–
CUCGGACAUGAGGAUCACCCAUGUGAGGAUAUGGUGCUAUCGUCAUUAGACGAUUGCGUUAGAAGGCACAUUUU,31.4 nM,80.1 nM,–,–
CUCGUCUGGAAACGGAGCGGCCAACAUGAGGAUCACCCAUGUGAGGAUAUGCCUACUAAAAGUAGGCAGAAGGCGCACUUGGCA,23.6 nM,34.1 nM,–,–
CUCGUGUAAGGAUAUGCGGGCGGGCGCGUUUGUGUUUGUUUGUAGAAGGUACAUGAGGAUCACCCAUGUACUGG,25.5 nM,57.4 nM,–,–
CUCGUGUCAGGAUAUCGAUGGCGCCUCCGGGCGCCCGAACGCGAGAAGGGACAUGAGGAUCACCCAUGUAAAAC,71.8 nM,159 nM,–,–
CUCGUGUGAGGAUAUCUAUUCCACGGACGGGAGUCUUGAAGAGAGAAGGCACAUGAGGAUCACCCAUGUAAUAA,–,33.7 nM,–,–
CUCUUUAGUCAGGAUAUCGUGAGGCUAAUUAUACGAGAAGGGACGACAUGAGGAUCACCCAUGUGGUCUUAGAG,17.4 nM,32.1 nM,–,–
CUGAAGAGAGAAGGAUAUCACAGGAUGGAGAUCUCUGAAUAAACAUGAGGAUCACCCAUGUCCAGUGAGAAGGUCUCGGUUCCG,186 nM,195 nM,–,–
CUGAAUCGAGGAUAUUGUACUGCUGACAUGAGGAUCACCCAUGUAUGUUAACUCGGCCGUCGAGAAGGCGAACAUA,27.6 nM,18 nM,–,–
CUGACGAUGUAAGGAUAUGCUGAGGAUAACUCAGCAGAAGGUACAUGAGGAUCACCCAUGUAAUAAGAUCAAUAAUAACGUCAG,15.3 nM,32.1 nM,–,–
CUGACGGCGACGACAUUUCCAGAACCAGAAGGUGAAGUCAACAUGAGGAUCACCCAUGUCUAUAUCAAGGAUAUGGUAGUGGGC,–,–,301 nM,92.2 nM
CUGAGCAGUCAAGGAUAUCACGUCGAAUAGACGUGAGAAGGUGACCAAUACAUGAGGAUCACCCAUGUAAUACAUGAAGCUCAG,–,–,38.1 nM,17.4 nM
CUGAGCUGAGGAUAUACAUGAGGAUCACCCAUGUGUUAGAGCUUGCGUACAGGCAGAUGUAGAAGGCAGUUCGG,17.4 nM,49.7 nM,–,–
CUGAGCUGAGGAUAUACAUGAGGAUCACCCAUGUGUUGGAGCUUGCGUACAGGCAGAUGUAGAAGGCAGUUCGG,23.6 nM,88.2 nM,–,–
CUGAGGUCAGGAUAUGCAUGGCGGGACUUGCGUCGUGGCGUGGAGAAGGGACAUGAGGAUCACCCAUGUGGAGG,117 nM,99.8 nM,–,–
CUGAGGUGUCAAGGAUAUGCUACCGUUUCGGUAGCAGAAGGUGAUCACAUGAGGAUCACCCAUGUAUGCAUGCGUGAGCGUGCU,–,–,39.5 nM,55.4 nM
CUGAGUAGUCAGGAUAUGCUGUACAAAAGUACAGCAGAAGGGAUUACAUGAGGAUCACCCAUGUUUACUUCAUG,44.8 nM,209 nM,–,–

Sequence,apparent Kd [1],apparent Kd [2],apparent Kd [3],apparent Kd [4]
CUGAUGUGAGGAUAUCAACGCCAUGUCUUUGACAUGGCGCAUGAGAAGGCACAUGAGGAUCACCCAUGUACUUC,23.3 nM,125 nM,–,–
CUGCAACAUGAGGAUCACCCAUGUAACCCAAUUAUAGGAUAUGUGAUGGUGAUCGACAUGACAGAAGGGUGAUUGG,–,–,38.8 nM,149 nM
CUGCUCCGUGUAGGAUAUGCGUACAACCAAUAUGCAGAAGGACAUGAGGAUCACCCAUGUAUGUUAUUAUCACGUGAAGCGUCC,22.3 nM,61.1 nM,–,–
CUGCUCGUAGAGAAGGCGUGGGCACAUGAGGAUCACCCAUGUCGCAGUACGAGGAUAUUUGCCGGCCCGCCCAAAAUGGCGCGA,–,–,220 nM,96.2 nM
CUGGAUCACGCAGGAUAUUACAUGAGGAUCACCCAUGUCAGGACUGCAAUAUCGUCUCCUCGUUGUGAGAAGGGCGGAAUCAUU,14.6 nM,26.3 nM,–,–
CUGGUGUCAGGAUAUGCAUAGCAGUGACCGAAACCCGGUCAGCAGAAGGGACAUGAGGAUCACCCAUGUUAAUA,23 nM,64.1 nM,–,–
CUGGUGUGAGGAUAUCUACGCCAUGUCUUUGACAUGGCGCAAGAGAAGGCACAUGAGGAUCACCCAUGUACUUC,21.7 nM,74.4 nM,–,–
CUGGUGUUAGGAUAUUCGAGGCUGCCUCGGAGACGAGGGUAGGAGAAGGGACAUGAGGAUCACCCAUGUGCUCC,34.4 nM,37.6 nM,–,–
CUGGUUGUCGUAGGAUAUGUAGGAUAUUCCUACAUGAGGAUCACCCAUGUUCGCAUGGAAGAAAGACAGAAGGACGAUGACCAG,–,–,816 nM,50.2 nM
CUGUCGAUAUCAGGAUAUCGAUUAAUUACAUGAGGAUCACCCAUGUUGACAUGGAAUAUAACUUGCGAGAAGGGAUUACGAUAG,–,–,28.3 nM,22.3 nM
CUUAUGUGAGGAUAUGGUGUUGGCCACAGGAAAAAGAUCCUCCAGAAGGCACAUGAGGAUCACCCAUGUAGUGA,39.7 nM,147 nM,–,–
CUUAUUAAACAAGGAUAUCAUUUGUGUACAAGUUUUACAUGAGGAUCACCCAUGUUAAAUGGUUUUGAGAAGGUGUUUAGAACU,–,–,58.4 nM,31.5 nM
CUUCCAGUUGCAGGAUAUCGGGAGGAGAGAUUACGAGAAGGGCAACAUGAGGAUCACCCAUGUAUGUGCUUGGGACAACCUAUC,13.2 nM,38.2 nM,–,–
CUUCGACAUGAGGAUCACCCAUGUCAGGAUAUUGUGUAUCGGGUGUUGGACGGAUAGGCAAGAAGGGAUGUGUG,34.7 nM,30.1 nM,–,–
CUUGGUACUCGAGGAUAUCACAUGAACUACCGAACAUGAGGAUCACCCAUGUGAGAAGGCGAGUUCUGUCCGAUAAAAUUACUC,6.68 nM,11 nM,–,–
CUUGUGUUAGGAUAUGCGCCCUGAAGUGGCAGGGCCAGAGAGCAGAAGGGACAUGAGGAUCACCCAUGUGUGAC,84.3 nM,127 nM,–,–
CUUGUGUUAGGAUAUGCGCCCUGCAAAAGCAAGGCCAGAGAGCAGAAGGAACAUGAGGAUCACCCAUGUGUGAC,55.8 nM,57.7 nM,–,–
CUUGUUUAAGUGAGGAUAUACUGUUAGUAAUGAUUGUAGAAGGUACAUGAGGAUCACCCAUGUUUAUUUAUAUU,17.8 nM,16.7 nM,–,–
CUUUCGUGAGGAUAUCAGUAGUAAAAAAAUAAAAUUACUACUGAGAAGGCACAUGAGGAUCACCCAUGUUCCUC,21.8 nM,143 nM,–,–
CUUUCGUGAGGAUAUGUGGCUUCAAUCGUGAGAUCGAGGCUACAGAAGGCACAUGAGGAUCACCCAUGUUCCUC,37.9 nM,388 nM,–,–
CUUUUGUGAGGAUAUCAGGUGUGCUAGCGUACUGGUACAUCUGAGAAGGCACAUGAGGAUCACCCAUGUUUCUU,32.9 nM,75.5 nM,–,–

# Source: the EternaBench riboswitch data
